Tests used:
[1] = Oral clearance in normal Sprague-Dawley rat at 10 mg/kg, po by HPLC method; assay type: ADME, organism-based; design: dose 10 mg/kg, route oral; conditions: in vivo
How it was run: (§1)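 Rats given STZ 65 mg/kg i.p. in citrate buffer pH 4.5 (controls got buffer); diabetic if fasting glucose >11.1 mM at day 7; insulin group got protamine zinc insulin 5 U/kg s.c. twice daily for 4 weeks. On day 35, overnight-fasted rats dosed orally with 10 mg/kg in 0.5% CMC-Na; plasma by ethyl acetate extraction, HPLC fluorescence (ex 308/em 360 nm); non-compartmental analysis; n=6-7, mean ± S.D.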

[2] = Half life in insulin treated streptozotocin-induced diabetes mellitus Sprague-Dawley rat liver microsomes at 4 uM after 60 mins; assay type: ADME
How it was run: (§2)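 Liver microsomes (0.5 mg/mL protein) from control, STZ-diabetic or insulin-treated diabetic rats, 0.01 M phosphate buffer pH 7.4, 4 μM GLB (methanol <1%); 5 min preincubation at 37 °C, started with NADPH regenerating system. Stopped with 1 M HCl at 0, 5, 15, 30, 45, 60 min. GLB depletion measured by HPLC-fluorescence. AUC by linear trapezoid; Clapp = initial dose/AUC0-t; t1/2 = 0.693/terminal slope. Triplicate incubations; 4-5 rats.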

Jejunum [3] = assay: Drug absorption in streptozotocin-induced diabetes mellitus Sprague-Dawley rat jejunum at 10 ug/ml after 30 mins of in situ single-pass perfusion relative to normal rat; assay type: ADME, tissue-based; conditions: in vivo, 0.5 h
How it was run: (§3)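 In situ single-pass jejunal perfusion in anaesthetized control and STZ-diabetic rats. The segment was preperfused with 0.9% saline at 0.2 mL/min, 37 °C, for 20 min, then perfused with K-H buffer containing GLB 10 μg/mL. Effluent was collected at 15-min intervals after a 30-min steady state. Cumulative absorption was calculated from GLB loss (HPLC); n=5.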

[4] = Oral clearance in insulin treated Sprague-Dawley rat model of streptozotocin-induced diabetes mellitus at 10 mg/kg, po by HPLC method; assay type: ADME, organism-based; design: dose 10 mg/kg, route oral; conditions: in vivo; how it was run: as §1
[5] = Cmax in Sprague-Dawley rat model of streptozotocin-induced diabetes mellitus at 10 mg/kg, po by HPLC method; assay type: ADME, organism-based; design: dose 10 mg/kg, route oral; conditions: in vivo
How it was run: (§4)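 Sprague-Dawley rats: diabetes induced by STZ 65 mg/kg i.p. in citrate buffer pH 4.5 (fasting glucose >11.1 mM at day 7). Insulin group received protamine zinc insulin 5 U/kg s.c. twice daily for 4 weeks. On day 35, overnight-fasted rats got GLB 10 mg/kg orally in 0.5% CMC-Na. Plasma GLB measured by HPLC with fluorescence detection (ex 308/em 360 nm). Non-compartmental analysis; n=6-7.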

[6] = Apparent oral volume of distribution in normal Sprague-Dawley rat at 10 mg/kg, po by HPLC method; assay type: ADME, organism-based; design: dose 10 mg/kg, route oral; conditions: in vivo; how it was run: as §4
[7] = Terminal elimination half life in insulin treated Sprague-Dawley rat model of streptozotocin-induced diabetes mellitus at 10 mg/kg, po by HPLC method; assay type: ADME, organism-based; design: dose 10 mg/kg, route oral; conditions: in vivo, read-out: beta t1/2 (converted); how it was run: as §1
Liver microsome [8] = assay: Drug metabolism in insulin treated streptozotocin-induced diabetes mellitus Sprague-Dawley rat liver microsomes assessed as compound level at 4 uM after 60 mins (reference value: 2.06 +/- 0.27 ug/ml); assay type: ADME; conditions: 1 h
[9] = Cmax in insulin treated Sprague-Dawley rat model of streptozotocin-induced diabetes mellitus at 10 mg/kg, po by HPLC method; assay type: ADME, organism-based; design: dose 10 mg/kg, route oral; conditions: in vivo; how it was run: as §4
[10] = Drug excretion in feces of insulin treated Sprague-Dawley rat model of streptozotocin-induced diabetes mellitus at 10 mg/kg, po by HPLC method; assay type: ADME, organism-based; design: dose 10 mg/kg, route oral; conditions: faeces, read-out: Drug excretion
How it was run: (§5)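 STZ-diabetic (65 mg/kg i.p.), insulin-treated or control rats were dosed with GLB 10 mg/kg orally on day 35 after overnight fast. Urine and feces were collected in metabolic cages at 6-h intervals to 36 h. For bile, the common bile duct was cannulated under pentobarbital and bile collected to 12 h. GLB measured by HPLC-fluorescence and expressed as % of dose.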

[11] = Drug excretion in bile of insulin treated Sprague-Dawley rat model of streptozotocin-induced diabetes mellitus at 10 mg/kg, po by HPLC method; assay type: ADME, organism-based; design: dose 10 mg/kg, route oral; conditions: read-out: Drug excretion; how it was run: as §5
[12] = Drug excretion in urine of Sprague-Dawley rat model of streptozotocin-induced diabetes mellitus at 10 mg/kg, po by HPLC method; assay type: ADME, organism-based; design: dose 10 mg/kg, route oral; conditions: read-out: Drug excretion; how it was run: as §5
[13] = Drug excretion in feces of Sprague-Dawley rat model of streptozotocin-induced diabetes mellitus at 10 mg/kg, po by HPLC method; assay type: ADME, organism-based; design: dose 10 mg/kg, route oral; conditions: faeces, read-out: Drug excretion; how it was run: as §5
[14] = Half life in normal Sprague-Dawley rat liver microsomes at 4 uM after 60 mins; assay type: ADME; how it was run: as §2
[15] = AUC (0 to 60 mins) in streptozotocin-induced diabetes mellitus Sprague-Dawley rat liver microsomes at 4 uM after 60 mins; assay type: ADME; design: dose 4 uM, time < 1 hr; how it was run: as §2
Jejunum [16] = assay: Drug absorption in normal Sprague-Dawley rat jejunum assessed as 200 uM BCRP inhibitor novobiocin-mediated increase in apparent effective permeability at 10 ug/ml measured at 90 mins of perfusion; assay type: ADME, tissue-based; design: scale not given: the % may be the effect or the level left; conditions: 1.5 h
How it was run: (§6)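 Normal rats underwent in situ single-pass jejunal perfusion: saline preperfusion at 0.2 mL/min, 37 °C, for 20 min, then K-H buffer with GLB 10 μg/mL with or without novobiocin 50 or 200 μM. Effluent was collected every 15 min. Peff (cm/min) was calculated from GLB loss and the absorptive area of the segment; n=5.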

[17] = Mean residence time in insulin treated Sprague-Dawley rat model of streptozotocin-induced diabetes mellitus at 10 mg/kg, po by HPLC method; assay type: ADME, organism-based; design: dose 10 mg/kg, route oral; conditions: in vivo; how it was run: as §4
[18] = AUC (0 to infinity) in normal Sprague-Dawley rat at 10 mg/kg, po by HPLC method; assay type: ADME, organism-based; design: time infinity, dose 10 mg/kg, route oral; conditions: plasma; how it was run: as §4
Jejunum [19] = assay: Drug absorption in streptozotocin-induced diabetes mellitus Sprague-Dawley rat jejunum at 10 ug/ml after 120 mins of in situ single-pass perfusion relative to normal rat; assay type: ADME, tissue-based; conditions: in vivo, 2 h; how it was run: as §3
Liver microsome [20] = assay: Apparent hepatic clearance in streptozotocin-induced diabetes mellitus Sprague-Dawley rat liver microsomes assessed per mg protein at 4 uM after 60 mins; assay type: ADME; conditions: 1 h; how it was run: as §2
[21] = AUC (0 to t) in normal Sprague-Dawley rat at 10 mg/kg, po by HPLC method; assay type: ADME, organism-based; design: dose 10 mg/kg, route oral; conditions: plasma; how it was run: as §4
Jejunum [22] = assay: Drug absorption in normal Sprague-Dawley rat jejunum at 10 ug/ml in presence of 50 to 200 uM BCRP inhibitor novobiocin; assay type: ADME, tissue-based; conditions: in vivo; how it was run: as §6
[23] = Drug excretion in normal Sprague-Dawley rat feces at 10 mg/kg, po by HPLC method; assay type: ADME, organism-based; design: dose 10 mg/kg, route oral; conditions: faeces, read-out: Drug excretion; how it was run: as §5
[24] = AUC (0 to t) in Sprague-Dawley rat model of streptozotocin-induced diabetes mellitus at 10 mg/kg, po by HPLC method; assay type: ADME, organism-based; design: dose 10 mg/kg, route oral; conditions: in vivo; how it was run: as §4

A CL/F [1] of 65.5 mL/min/kg, a half-life at 4 µM [2] of 0.211 h and a Drug absorption (Jejunum [3]) of 35% were found for `COc1ccc(Cl)cc1C(=O)NCCc1ccc(S(=O)(=O)NC(=O)NC2CCCCC2)cc1` [GLYBURIDE] in this work. For the same compound, the CL/F [4] was 66.3 mL/min/kg, the Cmax [5] was 1250 ng/mL and the Vd/F [6] was 25.7 L/kg. It also gave a half-life [7] of 8.18 h, a Drug uptake (Liver microsome [8]) of 0.09 µg/mL and a Cmax [9] of 250 ng/mL. For the same compound, the dose excreted [10] was 50%, the dose excreted [11] was 0.018% and the dose excreted [12] was 0.023%. The dose excreted [13] was 40%, the half-life at 4 µM [14] was 0.207 h and the AUC(0-t) at 1 h, 4 µM [15] was 916 ng·h/mL. It also gave an Activity (Jejunum [16]) of 32%, an MRT [17] of 8.15 h and an AUC(0-inf) [18] of 2610 ng·h/mL. The Drug absorption (Jejunum [19]) was 42%, the CLH(app) (Liver microsome [20]) was 52 µL/min/mg and the AUC(0-t) [21] was 2350 ng·h/mL. For the same compound, the Drug absorption (Jejunum [22]) was “Active”, the dose excreted [23] was 72% and the AUC(0-t) [24] was 13300 ng·h/mL.
